Calls of active or inactive are those of the source. The rule behind the calls is not given here. Where a SMILES comes first, the peptide text is derived from it.
Tests used:
[1] = Neurotoxicity in human SH-SY5Y cells at 125 uM incubated for 48 hrs by MTT assay relative to control; type: functional
How it was run: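 SH-SY5Y cells pre-differentiated 6 days with retinoic acid and TPA. 6-OHDA freshly prepared in sterile PBS, tested at 125 μM for 48 h; DMSO-solubilised test agents were run alongside (DMSO 0.5% final). Viability read by MTT reduction, expressed as % of control. 14–16 wells, 4 independent experiments; ANOVA with Tukey post hoc versus control.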

D(2) dopamine receptor [2] = biological target: T1, D(2) dopamine receptor (Homo sapiens, UniProt P14416); assay: (§1) Positive allosteric modulator activity at human dopamine D2 receptor expressed in CHO cells assessed as reduction in forskolin-stimulated cAMP level by measuring maximum efficacy at 10 nM preincubated for 10 mins followed by forskolin addition measured after 5 mins in presence of dopamine by HTRF assay relative to control; type: functional, cell-based; set-up: scale not given: the % may be the effect or the level left; conditions: time 15.0 min
How it was run: (§2)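 CHO cells expressing human D2R, assayed in the presence of 0.1 μM dopamine. Compounds screened between 0.01 nM and 10 μM. Inhibition of forskolin-stimulated cAMP measured by HTRF and expressed as % increase over the 0.1 μM dopamine effect. Mean ± SD of three independent measurements; Student's t-test, p < 0.05.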

D(2) dopamine receptor [3] = biological target: T1, D(2) dopamine receptor; assay: (§3) Positive allosteric modulator activity at human dopamine D2 receptor expressed in CHO cells assessed as reduction in forskolin-stimulated cAMP level at 0.01 nM preincubated for 10 mins followed by forskolin addition measured after 5 mins in presence of dopamine by HTRF assay; type: functional, cell-based; conditions: time 15.0 min; how it was run: as §2
D(2) dopamine receptor [4] = biological target: T1, D(2) dopamine receptor; assay: (§4) Positive allosteric modulator activity at human dopamine D2 receptor expressed in CHO cells assessed as fold increase in dopamine potentiation by measuring reduction of forskolin-stimulated cAMP level at 1 nM preincubated for 10 mins followed by forskolin addition measured after 5 mins in presence of dopamine by HTRF assay; type: functional, cell-based; conditions: filed as positive allosteric modulator, time 15.0 min
How it was run: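 CHO cells stably expressing human D2R. Dopamine concentration–response curves were run with or without modulator at a fixed concentration. D2R activation was read as inhibition of forskolin-stimulated cAMP accumulation by HTRF. The fold shift was derived from DA EC50 values, with Emax also fitted. Three independent experiments, each in duplicate, mean ± SD.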

D(2) dopamine receptor [5] = biological target: T1, D(2) dopamine receptor; assay: as §1, with “at 1” for “at 10”; type: functional, cell-based; conditions: filed as positive allosteric modulator, time 15.0 min
How it was run: (§5)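 Dopamine concentration–response curves run alone or with a fixed compound concentration (0.01 or 1 nM) in human D2R-expressing CHO cells. Forskolin-stimulated cAMP inhibition read by HTRF. Dopamine EC50 and Emax derived from the curves. Three independent experiments in duplicate, mean ± SD.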

[6] = Neurotoxicity in human SH-SY5Y cells at 200 uM incubated for 48 hrs by MTT assay relative to control; type: functional
How it was run: (§6)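 SH-SY5Y neuroblastoma cells differentiated 6 days with retinoic acid and TPA. Exposed 48 h to compound at 200 μM dissolved in DMSO (0.5% final), with 6-OHDA at 125 μM in PBS as positive control. MTT reduction read-out as % of control. 14–16 wells from 4 independent experiments, mean ± SD; ANOVA with Tukey post hoc test.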

[7] = Lipophilicity, logP of the compound in Octan-1-ol/water by shake-flask method; type: physicochemical
D(2) dopamine receptor [8] = biological target: T1, D(2) dopamine receptor; assay: Positive allosteric modulator activity at human dopamine D2 receptor expressed in CHO cells assessed as reduction in forskolin-stimulated cAMP level at 0.01 nM preincubated for 10 mins followed by forskolin addition measured after 5 mins in presence of dopamine by HTRF assay relative to control; type: functional, cell-based; set-up: scale not given: the % may be the effect or the level left; conditions: time 15.0 min; how it was run: as §2
D(2) dopamine receptor [9] = biological target: T1, D(2) dopamine receptor; assay: as §3, with “level” for “level at 0.01 nM”, “assay (reference value: 87.08 +/- 24.87 nM)” for “assay”; type: functional, cell-based; how it was run: as §5
D(2) dopamine receptor [10] = biological target: T1, D(2) dopamine receptor; assay: as §1, with “at 0.01” for “at 10”; type: functional, cell-based; conditions: filed as positive allosteric modulator, time 15.0 min; how it was run: as §5
D(2) dopamine receptor [11] = biological target: T1, D(2) dopamine receptor; assay: as §4, with “at 0.01” for “at 1”; type: functional, cell-based; conditions: filed as positive allosteric modulator, time 15.0 min; how it was run: as §5
D(2) dopamine receptor [12] = biological target: T1, D(2) dopamine receptor; assay: Positive allosteric modulator activity at human dopamine D2 receptor expressed in CHO cells assessed as reduction in forskolin-stimulated cAMP level at 1 nM preincubated for 10 mins followed by forskolin addition measured after 5 mins in presence of dopamine by HTRF assay; type: functional, cell-based; conditions: time 15.0 min; how it was run: as §5
D(2) dopamine receptor [13] = biological target: T1, D(2) dopamine receptor; assay: Agonist activity at human dopamine D2 receptor expressed in CHO cells assessed as reduction in forskolin-stimulated cAMP level at 1 to 1000 nM preincubated for 10 mins followed by forskolin addition measured after 5 mins by HTRF assay; type: functional, cell-based; conditions: dose 1-1000 nM, time 15.0 min
How it was run: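 Agonist mode, without dopamine, in CHO cells expressing human D2R. Compound tested at 1 nM to 1 μM, with dopamine as positive control. Read-out is inhibition of forskolin-stimulated cAMP accumulation by HTRF. Mean ± standard deviation of three independent measurements.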

SH-SY5Y = assay: Neurotoxicity in human SH-SY5Y cells at 200 uM incubated for 48 hrs by MTT assay; type: functional, cell-based; how it was run: as §6

T1 sequence (P14416 whole entry): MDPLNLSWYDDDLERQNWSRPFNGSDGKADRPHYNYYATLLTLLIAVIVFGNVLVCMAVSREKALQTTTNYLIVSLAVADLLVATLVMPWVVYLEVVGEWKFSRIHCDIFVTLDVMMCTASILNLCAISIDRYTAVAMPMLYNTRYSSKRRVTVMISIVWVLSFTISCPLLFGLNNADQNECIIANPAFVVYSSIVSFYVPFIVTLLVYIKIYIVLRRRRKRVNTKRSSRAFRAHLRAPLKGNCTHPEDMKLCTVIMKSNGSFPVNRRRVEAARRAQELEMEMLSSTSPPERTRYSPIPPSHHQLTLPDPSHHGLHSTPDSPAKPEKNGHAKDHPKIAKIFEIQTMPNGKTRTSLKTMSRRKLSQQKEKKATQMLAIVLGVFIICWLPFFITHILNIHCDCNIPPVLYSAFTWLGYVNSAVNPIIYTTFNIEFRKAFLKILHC

Activity (D(2) dopamine receptor [2]) | Activity (D(2) dopamine receptor [3]) | fold change (FC) (D(2) dopamine receptor [4]) | Emax (D(2) dopamine receptor [5]) | logP [7] | Activity (D(2) dopamine receptor [8]) | EC50 (D(2) dopamine receptor [9]) | Emax (D(2) dopamine receptor [10]) | fold change (FC) (D(2) dopamine receptor [11]) | Activity (D(2) dopamine receptor [12]) | Activity (D(2) dopamine receptor [13]) | Compound | Activity [1] | Activity [6] | Activity (SH-SY5Y)
– | – | – | – | – | – | – | – | – | – | – | NCCc1cc(O)c(O)cc1O [OXIDOPAMINE] | 58.27% | – | –
31.9% | inactive | 3.7 | 100% | -0.56 | – | – | – | – | – | – | CC(C)C[C@H](NC(=O)[C@@H]1CCCN1)C(=O)NCC(N)=O (H-Pro-Leu-Gly-NH2) | – | 94.09% | –
– | – | – | – | – | 10.3% | 26.4 nM | 100% | 3.3 | inactive | inactive | CC(C)C[C@H](NC(=O)[C@@H]1CCCN1)C(=O)NCC(=O)NC12CC3CC(CC(C3)C1)C2 | – | – | inactive
– | – | – | – | 2.62 | 15.3% | 17.8 nM | 100% | 4.9 | inactive | inactive | CC(C)C[C@H](NC(=O)[C@@H]1CCCN1C(=O)OC(C)(C)C)C(=O)NCC(=O)NC12CC3CC(CC(C3)C1)C2 | – | 89.73% | –
